Results on 5 compounds are retold here after ChEMBL document CHEMBL3608292, “Synthesis and biological evaluation of novel myrtucommulones and structural analogues that target mPGES-1 and 5-lipoxygenase” (Eur J Med Chem, 2015).

Experiment [1] addresses T1, Prostaglandin E synthase (Homo sapiens, UniProt O14684).
T1 sequence (O14684 whole entry): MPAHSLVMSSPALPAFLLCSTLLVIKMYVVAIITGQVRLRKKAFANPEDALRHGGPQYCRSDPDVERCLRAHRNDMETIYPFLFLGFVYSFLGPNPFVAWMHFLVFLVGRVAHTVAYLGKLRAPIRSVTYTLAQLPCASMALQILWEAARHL
The experiment can be described thus: Inhibition of mPGES-1 in microsomal membranes isolated from interleukin-1beta-stimulated human A549 cells using PGH2 as substrate assessed as PGE2 formation preincubated for 15 mins followed by substrate addition measured after 1 min by RP-HPLC analysis. The format is cell membranes. The method, boiled down: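 A549 cells kept 16 h in DMEM with 2% FCS, then 1 ng/ml IL-1β for 72 h. Cells homogenized and sonicated, microsomes obtained by centrifugation at 10,000 × g then 174,000 × g. Microsomes in 0.1 M potassium phosphate pH 7.4 with 2.5 mM glutathione, preincubated 15 min with compound or 0.3% DMSO. 20 µM PGH₂ (final) for 1 min at 4 °C. Stopped with FeCl₂/citric acid containing 11β-PGE₂, solid-phase extraction, RP-HPLC with UV at 195 nm.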

Experiment [2] has as its target T2, Polyunsaturated fatty acid 5-lipoxygenase (Homo sapiens, UniProt P09917).
T2 sequence (P09917 whole entry): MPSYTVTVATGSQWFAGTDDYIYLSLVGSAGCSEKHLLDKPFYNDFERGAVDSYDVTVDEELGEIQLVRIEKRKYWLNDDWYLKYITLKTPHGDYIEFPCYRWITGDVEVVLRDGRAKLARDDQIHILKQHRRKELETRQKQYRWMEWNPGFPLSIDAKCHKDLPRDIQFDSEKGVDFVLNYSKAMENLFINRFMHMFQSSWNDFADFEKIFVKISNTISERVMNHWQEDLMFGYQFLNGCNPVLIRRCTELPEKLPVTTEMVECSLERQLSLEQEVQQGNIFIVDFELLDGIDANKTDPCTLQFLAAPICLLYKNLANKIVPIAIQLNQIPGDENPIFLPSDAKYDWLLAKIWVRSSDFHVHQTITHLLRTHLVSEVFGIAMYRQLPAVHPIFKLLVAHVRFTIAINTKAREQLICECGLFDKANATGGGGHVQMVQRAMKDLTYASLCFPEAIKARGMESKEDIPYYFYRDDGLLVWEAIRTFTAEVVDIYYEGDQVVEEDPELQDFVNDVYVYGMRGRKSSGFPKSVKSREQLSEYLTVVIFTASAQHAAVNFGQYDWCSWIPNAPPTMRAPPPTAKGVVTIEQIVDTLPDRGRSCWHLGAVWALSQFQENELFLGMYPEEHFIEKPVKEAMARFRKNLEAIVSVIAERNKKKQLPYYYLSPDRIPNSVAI
Kind of experiment: Inhibition of recombinant human 5-LO expressed in Escherichia coli BL21 using arachidonic acid as substrate assessed as formation of all-trans isomer of LTB4, 5-H(P)ETE preincubated for 5 to 10 mins followed by substrate addition measured after 10 mins by HPLC analysis.

The target in experiment [3] is T2, Polyunsaturated fatty acid 5-lipoxygenase. Kind of experiment: Inhibition of 5-LO in ionophore A23187-stimulated human PMNL using arachidonic acid as substrate assessed as formation of LTB4, 5(S),12(S)-DiHETE, 5-H(p)ETE preincubated for 15 mins followed by substrate and ionophore addition measured after 10 mins by HPLC analysis.
Experiment [4] deals with Jurkat. The experiment can be described thus: Cytotoxicity against human Jurkat cells assessed as induction of cell death after 48 hrs by MTT assay. The format is functional, cell-based. The method in brief:
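Jurkat T cells grown in RPMI 1640 with 10% heat-inactivated FCS, 10 mM HEPES, penicillin/streptomycin at 37 °C, 5% CO₂. Seeded at 2 × 10⁴ per well. Compounds or 0.3% DMSO vehicle added for 48 h. MTT then added until blue staining, cells lysed overnight in 10% SDS/20 mM HCl, absorbance read at 570 nm. Three to four independent experiments.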
(Tetrazolium assays rely on reduction of a dye to a coloured formazan, in cell work by metabolically active cells.)

Experiment [5] deals with Prostaglandin G/H synthase 1 (Homo sapiens, UniProt P23219). Kind of experiment: Inhibition of COX-1 in human platelet using arachidonic acid as substrate assessed as formation of 12-HHT preincubated for 10 mins followed by substrate addition measured after 5 mins by HPLC analysis.
Experiment [6] has as its target T2, Polyunsaturated fatty acid 5-lipoxygenase. The experiment can be described thus: Inhibition of 5-LO in human PMNL using arachidonic acid as substrate preincubated for 10 mins followed by substrate addition measured after 10 mins by HPLC analysis.
Experiment [7] shares this target. Kind of experiment: Inhibition of recombinant human 5-LO expressed in Escherichia coli BL21 using arachidonic acid as substrate assessed as formation of LTB4, 5(S),12(S)-DiHETE, 5-H(p)ETE preincubated for 5 to 10 mins followed by substrate addition measured after 10 mins by HPLC.
Experiment [8] addresses T3, Polyunsaturated fatty acid 5-lipoxygenase (Homo sapiens) (UniProt P09917).
T3 sequence (whole entry): T2 sequence (P09917 whole entry)
The experiment can be described thus: Inhibition of recombinant human 5-LO expressed in Escherichia coli BL21 using arachidonic acid as substrate assessed as remaining activity at 10 uM preincubated for 5 to 10 mins followed by substrate addition measured after 10 mins by HPLC analysis relative to control. The method, boiled down:
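5-LO expressed in E. coli BL21 from pT3-5-LO plasmid at 37 °C, then partially purified. Enzyme with compound held 5–10 min at 4 °C, prewarmed 30 s at 37 °C. Reaction started with 2 mM CaCl₂ plus 20 µM AA, stopped after 10 min at 37 °C with ice-cold methanol. All-trans LTB₄ isomers and 5-H(P)ETE quantified by HPLC. BWA4C used as control.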

Experiment [9] concerns the target T3, Polyunsaturated fatty acid 5-lipoxygenase (Homo sapiens). The experiment can be described thus: Inhibition of 5-LO in ionophore A23187-stimulated human PMNL using arachidonic acid as substrate assessed as remaining activity at 10 uM preincubated for 15 mins followed by substrate and ionophore addition measured after 10 mins by HPLC analysis relative to control. The method in brief:
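Human PMNL isolated by dextran sedimentation, density-gradient centrifugation and hypotonic erythrocyte lysis. 5 × 10⁶ cells/ml in PBS pH 7.4 with 1 mg/ml glucose and 1 mM CaCl₂. Compounds preincubated 15 min at 37 °C, then ionophore A23187 plus 20 µM AA for 10 min at 37 °C. Stopped with methanol/HCl, PGB₁ internal standard. 5-LO metabolites analysed by HPLC. BWA4C used as control.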

Sequence of Prostaglandin G/H synthase 1 (P23219 whole entry): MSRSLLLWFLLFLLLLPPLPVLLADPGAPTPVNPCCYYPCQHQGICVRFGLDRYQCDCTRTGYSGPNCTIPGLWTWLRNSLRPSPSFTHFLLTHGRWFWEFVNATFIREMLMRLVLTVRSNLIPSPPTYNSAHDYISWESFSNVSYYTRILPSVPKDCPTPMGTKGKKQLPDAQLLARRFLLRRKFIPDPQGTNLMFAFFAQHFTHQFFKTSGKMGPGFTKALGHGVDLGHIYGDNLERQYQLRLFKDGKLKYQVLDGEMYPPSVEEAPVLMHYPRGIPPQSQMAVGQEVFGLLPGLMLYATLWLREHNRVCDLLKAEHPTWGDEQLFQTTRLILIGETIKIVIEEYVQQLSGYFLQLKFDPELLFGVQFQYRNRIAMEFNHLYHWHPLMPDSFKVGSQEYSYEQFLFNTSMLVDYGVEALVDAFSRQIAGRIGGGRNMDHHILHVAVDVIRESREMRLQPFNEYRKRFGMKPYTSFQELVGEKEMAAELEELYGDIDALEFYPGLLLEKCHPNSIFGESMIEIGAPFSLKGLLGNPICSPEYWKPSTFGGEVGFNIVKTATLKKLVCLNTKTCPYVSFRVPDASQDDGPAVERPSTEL

`CC(C)C(=O)c1c(O)c([C@H](C2=C(O)C(C)(C)C(=O)C(C)(C)C2=O)C(C)C)c(O)c([C@H](C2=C(O)C(C)(C)C(=O)C(C)(C)C2=O)C(C)C)c1O` [MYRTUCOMMULONE A]: the IC50 – broadly, the point on the concentration scale where inhibition reaches its midpoint – in experiment [1] amounted to 1 µM; in experiment [2], 15 µM; in [3] it was 3.2 µM; in [5], 17 µM; in experiment [6], 1.8 µM; in [7] it was 5 µM. For the same compound, in experiment [4], the EC50 (as a rule, the midpoint of the concentration-response curve) turned out to be 2.4 µM.
As to `CC(C)C(=O)c1c2c(c(O)c3c1OC1=C(C(=O)C(C)(C)C(=O)C1(C)C)C3C(C)C)C(C(C)C)C1=C(O2)C(C)(C)C(=O)C(C)(C)C1=O` (centres undefined), the IC50 in experiment [1], in experiment [2] and in experiment [3] was more than 10 µM throughout. In addition, the values for the Activity in experiment [8] and in experiment [9] were 95% and 69.5%, respectively. Further, the EC50 in experiment [4] amounted to 17.1 µM.
As to `CC(C)C(C1=C(O)C(C)(C)C(=O)C(C)(C)C1=O)c1c(O)c(C(=O)c2ccccc2)c(O)c(C(C2=C(O)C(C)(C)C(=O)C(C)(C)C2=O)C(C)C)c1O` (centres undefined), the IC50 in experiment [1] was 5 µM; in [2], more than 10 µM; in experiment [3], more than 10 µM. The Activity was 82.9% in experiment [8] and 69.7% in experiment [9]. Moreover, in [4], the EC50 is more than 30 µM.
For `CC(C)C(C1=C(O)CC(C)(C)CC1=O)c1c(O)c(C(=O)c2ccccc2)c(O)c(C(C2=C(O)CC(C)(C)CC2=O)C(C)C)c1O` (centres undefined), the IC50 in experiment [1] is 3.5 µM; in experiment [2], 8.6 µM; in [3], more than 10 µM. For the same compound, the Activity in experiment [9] amounted to 66.1%. Also, the EC50 in [4] was 4.4 µM.
Regarding `CC(C)C(C1=C(O)CC(C)(C)CC1=O)c1c(O)c(C(C2=C(O)CC(C)(C)CC2=O)C(C)C)c(O)c(C(C2=C(O)CC(C)(C)CC2=O)C(C)C)c1O` (centres undefined), the IC50 was 0.68 µM in [1], 2.8 µM in experiment [2] and more than 10 µM in [3]. Further, the Activity in [9] is 83.5%. Besides, the EC50 in experiment [4] came to 6.2 µM.
